# In ChEMBL document CHEMBL4152350, “A new multifunctional hydroxytyrosol-clofibrate with hypolipidemic, antioxidant, and hepatoprotective effects” (Bioorg Med Chem Lett, 2018):
# Active and inactive are the calls of the source. No cut-off for these calls is given here.
# What was measured:
# Mus musculus [1] = assay: Hypolipidemic activity in Triton WR 1339-induced acute hyperlipidemic ICR mouse model assessed as decrease in total cholesterol levels in plasma at 240 umol/kg, ig for one week followed by Triton WR 1339 challenge on day 6 measured after 24 hrs; type: functional; design: scale not given: the % may be the effect or the level left
# Summary of the method: (§1)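 Acute hyperlipidemia was induced with Triton WR 1339 in mice given 240 µmol/kg intragastrically for 7 days. Plasma TG and TC are expressed as percent reduction, and plasma MDA in nmol/mL. Data are mean ± SEM, n=8, compared against the blank and model groups.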
# Mus musculus [2] = assay: Toxicity in ICR mouse assessed as body weight at 240 umol/kg/day administered po for 2 months (reference value: 36.8 +/- 0.70 g); type: organism-based; conditions: in vivo
# Mus musculus [3] = assay: Hepatoprotective activity in ICR mouse assessed as hepatocyte hyperplasia at 240 umol/kg/day administered po for 2 months by histopathological analysis; type: functional, organism-based
# Summary of the method: (§2)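 Liver slices from male ICR mice (20.0 ± 2.0 g) were examined histopathologically after 240 µmol/kg/day dosing; normal controls received the same volume of vehicle.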
# Mus musculus [4] = assay: Antioxidant activity in ICR mouse assessed as serum CAT levels at 240 umol/kg/day administered po for 2 months (reference value: 2.83 +/- 0.22 U/ml); type: functional
# Summary of the method: (§3)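 Male ICR mice (20.0 ± 2.0 g) received 240 µmol/kg/day; normal controls got an equal volume of vehicle. Commercial kits measured serum SOD, CAT and MDA and hepatic GSH and GSSG, with the GSH/GSSG ratio calculated. Groups were compared with normal and CF groups.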
# [5] = Antioxidant activity assessed as hydroxyl radical scavenging activity after 60 mins; type: functional
# Mus musculus [6] = assay: Hepatoprotective activity in ICR mouse assessed as liver coefficient at 240 umol/kg/day administered po for 2 months (reference value: 40.50 +/- 0.71 mg/g); type: functional
# Mus musculus [7] = assay: Antioxidant activity in ICR mouse assessed as hepatic GSSG levels at 240 umol/kg/day administered po for 2 months (reference value: 2.91 +/- 0.31 microM); type: functional; summary of the method: as §3
# Mus musculus [8] = assay: Hepatoprotective activity in ICR mouse assessed as serum ALT levels at 240 umol/kg/day administered po for 2 months (reference value: 36.25 +/- 1.08 U/L); type: functional
# Mus musculus [9] = assay: Hepatoprotective activity in ICR mouse assessed as serum AST levels at 240 umol/kg/day administered po for 2 months (reference value: 107.25 +/- 2.77 U/L); type: functional
# Mus musculus [10] = assay: Hypolipidemic activity in Triton WR 1339-induced acute hyperlipidemic ICR mouse model assessed as decrease in plasma triglyceride levels at 240 umol/kg, ig for one week followed by Triton WR 1339 challenge on day 6 measured after 24 hrs; type: functional; design: scale not given: the % may be the effect or the level left; summary of the method: as §1
# Mus musculus [11] = assay: Antioxidant activity in ICR mouse assessed as hepatic GSH levels at 240 umol/kg/day administered po for 2 months (reference value: 43.38 +/- 4.59 microM); type: functional; summary of the method: as §3
# Mus musculus [12] = assay: Hypolipidemic activity in Triton WR 1339-induced acute hyperlipidemic ICR mouse model assessed as decrease in malonaldehyde levels in plasma at 240 umol/kg, ig for one week followed by Triton WR 1339 challenge on day 6 measured after 24 hrs; type: functional; design: scale not given: the % may be the effect or the level left; summary of the method: as §1
# Mus musculus [13] = assay: Hepatoprotective activity in ICR mouse assessed as liver weight at 240 umol/kg/day administered po for 2 months (reference value: 1.49 +/- 0.42 g); type: functional
# Mus musculus [14] = assay: Antioxidant activity in ICR mouse assessed as serum MDA levels at 240 umol/kg/day administered po for 2 months (reference value: 6 +/- 0.20 microM); type: functional; summary of the method: as §3
# Mus musculus [15] = assay: Hepatoprotective activity in ICR mouse assessed as centrilobular hypertrophy at 240 umol/kg/day administered po for 2 months by histopathological analysis; type: functional, organism-based; summary of the method: as §2
# Mus musculus [16] = assay: Hepatoprotective activity in ICR mouse assessed as serum TBIL levels at 240 umol/kg/day administered po for 2 months (reference value: 0.63 +/- 0.09 microM); type: functional
# Mus musculus [17] = assay: Antioxidant activity in ICR mouse assessed as serum SOD levels at 240 umol/kg/day administered po for 2 months (reference value: 337.64 +/- 4.82 U/ml); type: functional; summary of the method: as §3
# [18] = Antioxidant activity assessed as DPPH radical scavenging activity after 30 mins; type: functional
# Mus musculus [19] = assay: Antioxidant activity in ICR mouse assessed as hepatic GSH to GSSG ratio at 240 umol/kg/day administered po for 2 months (reference value: 16.4 +/- 2.34); type: functional; summary of the method: as §3
# Mus musculus [20] = assay: Hepatoprotective activity in ICR mouse assessed as hypertrophy at 240 umol/kg/day administered po for 2 months by histopathological analysis; type: functional, organism-based; summary of the method: as §2
# Mus musculus [21] = assay: Hepatoprotective activity in ICR mouse assessed as serum APK levels per 100 ml at 240 umol/kg/day administered po for 2 months (reference value: 20.02 +/- 0.61 U); type: functional
# Mus musculus [22] = assay: Hepatoprotective activity in ICR mouse assessed as midzonal mitosis at 240 umol/kg/day administered po for 2 months by histopathological analysis; type: functional, organism-based; summary of the method: as §2
SMILES,Activity (Mus musculus [1]),Activity (Mus musculus [2]),Activity (Mus musculus [3]),Activity (Mus musculus [4]),Activity [5],Activity (Mus musculus [6]),Activity (Mus musculus [7]),Activity (Mus musculus [8]),Activity (Mus musculus [9]),Activity (Mus musculus [10]),Activity (Mus musculus [11]),Activity (Mus musculus [12]),Activity (Mus musculus [13]),Activity (Mus musculus [14]),Activity (Mus musculus [15]),Activity (Mus musculus [16]),Activity (Mus musculus [17]),Activity [18],Ratio (Mus musculus [19]),Activity (Mus musculus [20]),other results
CC(C)(Oc1ccc(Cl)cc1)C(=O)OCCc1ccc(O)c(O)c1,33%,33.4 g,Active,2.04 U/ml,Active,44.17 mg/g,4.85 µM,39.75 U/L,121.37 U/L,30%,22.87 µM,29%,1.48 g,6.44 µM,Active,0.95 µM,275.2 U/ml,Active,4.1,Active,Activity (Mus musculus [21]): 17.57 U; Activity (Mus musculus [22]): Active
CCOC(=O)C(C)(C)Oc1ccc(Cl)cc1 [CLOFIBRATE],23%,33.8 g,inactive,3.86 U/ml,inactive,52.12 mg/g,6.24 µM,63.13 U/L,157.5 U/L,24%,11.6 µM,14%,1.77 g,7.79 µM,inactive,13.09 µM,228.32 U/ml,inactive,2.1,inactive,Activity (Mus musculus [21]): 28.64 U; Activity (Mus musculus [22]): inactive
